Measurements as given in ChEMBL document CHEMBL4270565, “Design, synthesis and antimicrobial evaluation of propylene-tethered ciprofloxacin-isatin hybrids” (Eur J Med Chem, 2018).
Values after ≈ are worked out from the molar mass of the structure shown.

Tests used:
[1] = Cytotoxicity against African green monkey Vero cells assessed as reduction in cell viability after 72 hrs by MTT assay; format: cell-based; conditions: chlorocebus sabaeus
Method in brief: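 VERO cells were kept in MEM with Earle's salts and 10% FBS at 37 °C, 5% CO2. They were seeded in 96-well plates and allowed to recover for 24 h. Cells were then exposed to compounds in DMSO over a series from 1000 down to 4 for 72 h. Viability was read by MTT, and CC50 was calculated by Bliss analysis.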

Escherichia coli [2] = experiment: Antibacterial activity against extended-spectrum beta-lactamase deficient Escherichia coli ATCC 25922 after 18 to 24 hrs by two-fold serial dilution method; format: functional
Method in brief: (§1)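 Agar two-fold dilution MIC. Compounds were dissolved in 0.1 N NaOH and water, then serially diluted in melted Mueller-Hinton agar, with top concentrations starting at 128. Plates were inoculated at about 10 cfu and incubated at 35 °C for 18–24 h. MIC was taken as the lowest concentration giving 90% inhibition of growth.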

Enterococcus faecium [3] = experiment: Antibacterial activity against Enterococcus faecium ATCC 700221 after 18 to 24 hrs by two-fold serial dilution method; format: functional; method in brief: as §1
[4] = test system: Acinetobacter calcoaceticus; experiment: Antibacterial activity against Acinetobacter calcoaceticus ATCC 19606 after 18 to 24 hrs by two-fold serial dilution method; format: functional; method in brief: as §1
Morganella morganii = experiment: Antibacterial activity against Morganella morganii ATCC 25830 after 18 to 24 hrs by two-fold serial dilution method; format: functional; method in brief: as §1
Pseudomonas aeruginosa = experiment: Antibacterial activity against Pseudomonas aeruginosa ATCC 27853 after 18 to 24 hrs by two-fold serial dilution method; format: functional; method in brief: as §1
Enterococcus faecalis [5] = experiment: Antibacterial activity against Enterococcus faecalis ATCC 51299 after 18 to 24 hrs by two-fold serial dilution method; format: functional; method in brief: as §1
Citrobacter freundii = experiment: Antibacterial activity against extended-spectrum beta-lactamase harboring Citrobacter freundii ATCC 43864 after 18 to 24 hrs by two-fold serial dilution method; format: functional
Method in brief: (§2)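 Agar two-fold serial dilution in Mueller-Hinton agar. Strains came from the Chinese Center for Disease Control and Prevention. Compounds were dissolved in 0.1 N NaOH and water, then diluted in melted agar to final levels stepping down from 128. Plates were inoculated with bacterial cfu and incubated at 35 C for 18–24 h. MIC is the lowest concentration giving 90% growth inhibition.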

Enterococcus faecium [6] = experiment: Antibacterial activity against Enterococcus faecium 13-7 after 18 to 24 hrs by two-fold serial dilution method; format: functional; method in brief: as §1
Enterobacter cloacae = experiment: Antibacterial activity against Enterobacter cloacae ATCC 43560 after 18 to 24 hrs by two-fold serial dilution method; format: functional
Enterococcus faecalis [7] = experiment: Antibacterial activity against Enterococcus faecalis ATCC 29212 after 18 to 24 hrs by two-fold serial dilution method; format: functional; method in brief: as §1
Escherichia coli [8] = experiment: Antibacterial activity against extended-spectrum beta-lactamase harboring Escherichia coli ATCC 35218 after 18 to 24 hrs by two-fold serial dilution method; format: functional; method in brief: as §2
Klebsiella pneumoniae [9] = experiment: Antibacterial activity against extended-spectrum beta-lactamase harboring Klebsiella pneumoniae ATCC 700603 after 18 to 24 hrs by two-fold serial dilution method; format: functional; method in brief: as §2
Staphylococcus aureus [10] = experiment: Antibacterial activity against methicillin-sensitive Staphylococcus aureus ATCC 29213 after 18 to 24 hrs by two-fold serial dilution method; format: functional; method in brief: as §2
[11] = test system: Mycobacterium tuberculosis; experiment: Antimycobacterial activity against Mycobacterium tuberculosis H37Rv after 7 days; format: functional; conditions: 168 h
Method in brief: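 Rapid direct susceptibility test in 48-well plates. Two-fold dilutions of compound from DMSO stocks were mixed with an equal volume of bacterial suspension. Medium-only wells served as growth controls and water-only wells as no-growth controls. Plates were sealed and held at 37 C in a humid box, and controls were checked at 3 days. MIC (90% growth inhibition) was read visually by high-magnification observation of the cells and re-read at 7 days.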

Klebsiella aerogenes = experiment: Antibacterial activity against Enterobacter aerogenes ATCC 13048 after 18 to 24 hrs by two-fold serial dilution method; format: functional; method in brief: as §1
Klebsiella pneumoniae [12] = experiment: Antibacterial activity against extended-spectrum beta-lactamase deficient Klebsiella pneumoniae 15-2 after 18 to 24 hrs by two-fold serial dilution method; format: functional; method in brief: as §1
[13] = test system: Stenotrophomonas maltophilia; experiment: Antibacterial activity against Stenotrophomonas maltophilia ATCC 13636 after 18 to 24 hrs by two-fold serial dilution method; format: functional; method in brief: as §1
[14] = test system: Staphylococcus epidermidis; experiment: Antibacterial activity against methicillin-resistant Staphylococcus epidermidis 13-3 after 18 to 24 hrs by two-fold serial dilution method; format: functional; method in brief: as §2
Staphylococcus aureus [15] = experiment: Antibacterial activity against methicillin-resistant Staphylococcus aureus ATCC 33591 after 18 to 24 hrs by two-fold serial dilution method; format: functional; method in brief: as §2
Providencia rettgeri = experiment: Antibacterial activity against Providencia rettgeri ATCC 31052 after 18 to 24 hrs by two-fold serial dilution method; format: functional; method in brief: as §1
Proteus mirabilis = experiment: Antibacterial activity against Proteus mirabilis 13-1 after 18 to 24 hrs by two-fold serial dilution method; format: functional; method in brief: as §1
[16] = test system: Staphylococcus epidermidis; experiment: Antibacterial activity against methicillin-sensitive Staphylococcus epidermidis ATCC 12228 after 18 to 24 hrs by two-fold serial dilution method; format: functional; method in brief: as §1
Serratia marcescens = experiment: Antibacterial activity against Serratia marcescens ATCC 21074 after 18 to 24 hrs by two-fold serial dilution method; format: functional; method in brief: as §1
Proteus vulgaris = experiment: Antibacterial activity against Proteus vulgaris ATCC 29905 after 18 to 24 hrs by two-fold serial dilution method; format: functional; method in brief: as §1

Row | SMILES | CC50 at 72 h [1] [µg/mL] | MIC90 (Escherichia coli [2]) [µg/mL] | MIC90 (Enterococcus faecium [3]) [µg/mL] | MIC90 [4] [µg/mL] | MIC90 (Morganella morganii) [µg/mL] | MIC90 (Pseudomonas aeruginosa) [µg/mL] | MIC90 (Enterococcus faecalis [5]) [µg/mL] | MIC90 (Citrobacter freundii) [µg/mL] | MIC90 (Enterococcus faecium [6]) [µg/mL] | MIC90 (Enterobacter cloacae) [µg/mL] | MIC90 (Enterococcus faecalis [7]) [µg/mL] | MIC90 (Escherichia coli [8]) [µg/mL] | MIC90 (Klebsiella pneumoniae [9]) [µg/mL] | MIC90 (Staphylococcus aureus [10]) [µg/mL] | MIC90 [11] [µg/mL] | MIC90 (Klebsiella aerogenes) [µg/mL] | MIC90 (Klebsiella pneumoniae [12]) [µg/mL] | MIC90 [13] [µg/mL] | MIC90 [14] [µg/mL] | MIC90 (Staphylococcus aureus [15]) [µg/mL] | further results
1 | CO/N=C1\C(=O)N(CCCN2CCN(c3cc4c(cc3F)c(=O)c(C(=O)O)cn4C3CC3)CC2)c2ccccc21 | 32 (≈ 58.4 µM) | ≤ 0.03 | 8 (≈ 14.6 µM) | 0.5 (≈ 0.913 µM) | ≤ 0.03 | 1 (≈ 1.83 µM) | 1 (≈ 1.83 µM) | ≤ 0.03 | 32 (≈ 58.4 µM) | ≤ 0.03 | 0.5 (≈ 0.913 µM) | ≤ 0.03 | 0.5 (≈ 0.913 µM) | 0.125 (≈ 0.228 µM) | 0.39 (≈ 0.712 µM) | ≤ 0.03 | ≤ 0.03 | 0.06 (≈ 0.11 µM) | 2 (≈ 3.65 µM) | 0.25 (≈ 0.457 µM) | MIC90 (Providencia rettgeri): ≤ 0.03 µg/mL; MIC90 (Proteus mirabilis): ≤ 0.03 µg/mL; MIC90 [16]: 0.125 µg/mL (≈ 0.228 µM); MIC90 (Serratia marcescens): 0.06 µg/mL (≈ 0.11 µM); MIC90 (Proteus vulgaris): ≤ 0.03 µg/mL
2 | CO/N=C1\C(=O)N(CCCN2CCN(c3cc4c(cc3F)c(=O)c(C(=O)OCCCN3C(=O)/C(=N/OC)c5ccccc53)cn4C3CC3)CC2)c2ccccc21 | 64 (≈ 83.8 µM) | 4 (≈ 5.24 µM) | 128 (≈ 168 µM) | 128 (≈ 168 µM) | 128 (≈ 168 µM) | 64 (≈ 83.8 µM) | 128 (≈ 168 µM) | 64 (≈ 83.8 µM) | > 128 | 32 (≈ 41.9 µM) | 64 (≈ 83.8 µM) | 4 (≈ 5.24 µM) | 64 (≈ 83.8 µM) | 128 (≈ 168 µM) | 12.5 (≈ 16.4 µM) | 64 (≈ 83.8 µM) | 32 (≈ 41.9 µM) | 128 (≈ 168 µM) | 128 (≈ 168 µM) | > 128 | MIC90 (Providencia rettgeri): 64 µg/mL (≈ 83.8 µM); MIC90 (Proteus mirabilis): 64 µg/mL (≈ 83.8 µM); MIC90 [16]: 32 µg/mL (≈ 41.9 µM); MIC90 (Serratia marcescens): 64 µg/mL (≈ 83.8 µM); MIC90 (Proteus vulgaris): 32 µg/mL (≈ 41.9 µM)
3 | CCO/N=C1\C(=O)N(CCCN2CCN(c3cc4c(cc3F)c(=O)c(C(=O)O)cn4C3CC3)CC2)c2ccc(C)cc21 | 128 (≈ 222 µM) | ≤ 0.03 | 4 (≈ 6.95 µM) | 0.5 (≈ 0.869 µM) | ≤ 0.03 | 1 (≈ 1.74 µM) | 1 (≈ 1.74 µM) | ≤ 0.03 | 32 (≈ 55.6 µM) | ≤ 0.03 | 0.5 (≈ 0.869 µM) | ≤ 0.03 | 0.5 (≈ 0.869 µM) | 0.125 (≈ 0.217 µM) | 3.12 (≈ 5.42 µM) | ≤ 0.03 | ≤ 0.03 | 0.06 (≈ 0.104 µM) | 2 (≈ 3.47 µM) | 0.125 (≈ 0.217 µM) | MIC90 (Providencia rettgeri): ≤ 0.03 µg/mL; MIC90 (Proteus mirabilis): ≤ 0.03 µg/mL; MIC90 [16]: 0.125 µg/mL (≈ 0.217 µM); MIC90 (Serratia marcescens): 0.06 µg/mL (≈ 0.104 µM); MIC90 (Proteus vulgaris): ≤ 0.03 µg/mL
4 | Cc1ccc2c(c1)C(=O)C(=O)N2CCCOC(=O)c1cn(C2CC2)c2cc(N3CCN(CCCN4C(=O)C(=O)c5cc(C)ccc54)CC3)c(F)cc2c1=O | 64 (≈ 87.2 µM) | 8 (≈ 10.9 µM) | 128 (≈ 174 µM) | 64 (≈ 87.2 µM) | 64 (≈ 87.2 µM) | 128 (≈ 174 µM) | > 128 | 64 (≈ 87.2 µM) | > 128 | 32 (≈ 43.6 µM) | 64 (≈ 87.2 µM) | 8 (≈ 10.9 µM) | 64 (≈ 87.2 µM) | 64 (≈ 87.2 µM) | 50 (≈ 68.1 µM) | 128 (≈ 174 µM) | 64 (≈ 87.2 µM) | 128 (≈ 174 µM) | 128 (≈ 174 µM) | > 128 | MIC90 (Providencia rettgeri): 128 µg/mL (≈ 174 µM); MIC90 (Proteus mirabilis): 64 µg/mL (≈ 87.2 µM); MIC90 [16]: 32 µg/mL (≈ 43.6 µM); MIC90 (Serratia marcescens): > 128 µg/mL; MIC90 (Proteus vulgaris): 64 µg/mL (≈ 87.2 µM)
5 | O=C1C(=O)N(CCCN2CCN(c3cc4c(cc3F)c(=O)c(C(=O)O)cn4C3CC3)CC2)c2ccccc21 | 128 (≈ 247 µM) | ≤ 0.03 | 8 (≈ 15.4 µM) | 1 (≈ 1.93 µM) | ≤ 0.03 | 1 (≈ 1.93 µM) | 1 (≈ 1.93 µM) | ≤ 0.03 | 64 (≈ 123 µM) | 0.03 (≈ 0.0579 µM) | 1 (≈ 1.93 µM) | ≤ 0.03 | 1 (≈ 1.93 µM) | 0.25 (≈ 0.482 µM) | 0.2 (≈ 0.386 µM) | ≤ 0.03 | 0.125 (≈ 0.241 µM) | 0.125 (≈ 0.241 µM) | 4 (≈ 7.71 µM) | 0.25 (≈ 0.482 µM) | MIC90 (Providencia rettgeri): 0.03 µg/mL (≈ 0.0579 µM); MIC90 (Proteus mirabilis): ≤ 0.03 µg/mL; MIC90 [16]: 0.25 µg/mL (≈ 0.482 µM); MIC90 (Serratia marcescens): 0.25 µg/mL (≈ 0.482 µM); MIC90 (Proteus vulgaris): ≤ 0.03 µg/mL
